Reference: ChEMBL document CHEMBL1128497, “Synthesis and in vitro and in vivo antitumor activity of a series of trans platinum antitumor complexes” (J Med Chem, 1995)
“And” between values parts separate entries of the source, which are not always exact repeats. Equal entries are not always repeated. The source made the active and inactive calls. The calls are words filed in the database; no cut-off is given here.

Assays:
CH1 [1] = assay: In vitro antitumor activity against CH1cisR cell line.; type: functional, cell-based, Homo sapiens
Summary of the method: (§1)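 Human ovarian carcinoma monolayers were grown in DMEM with 10% FCS, insulin and hydrocortisone under 10% CO2. Cells were seeded at 5 × 10^3–1 × 10^4 per well and left to attach overnight. Drugs were freshly dissolved in 0.9% saline (1 mM or 500 μM stocks) and added to quadruplicate wells for 96 h. Cell mass was read by SRB staining. IC50 values are means of at least two experiments.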

SK-OV-3 = assay: In vitro antitumor activity against SK-OV-3 cell line.; type: functional, cell-based, Homo sapiens; summary of the method: as §1
41M [2] = assay: In vitro antitumor activity against 41McisR cell line.; type: functional, cell-based, Homo sapiens; summary of the method: as §1
A2780 [3] = assay: In vitro antitumor activity against A2780 cell line.; type: functional, cell-based, Homo sapiens; summary of the method: as §1
A2780 [4] = assay: In vitro antitumor activity against A2780cisR cell line.; type: functional, cell-based, Homo sapiens; summary of the method: as §1
Mus musculus [5] = assay: In Vivo Antitumor activity against the acquired cisplatin-resistant ADJ/PC6 Plasmacytoma (ADJ/PC6cisR) in mice; type: ADME, organism-based
41M [6] = assay: In vitro antitumor activity against 41M cell line.; type: functional, cell-based, Homo sapiens; summary of the method: as §1
[7] = In vivo antitumor activity by i.p. administration against murine ADJ/PC6 (sc) plasmacytoma.; type: ADME, organism-based; conditions: mouse, ip
CH1 [8] = assay: (§2) In vitro antitumor activity against CH1 cell line.; type: functional, cell-based, Homo sapiens; summary of the method: as §1
Mus musculus [9] = assay: In Vivo Antitumor activity by ip administration against Murine ADJ/PC6 (sc) Plasmacytoma in mice; - = 90% tumor inhibition not obtained; type: functional, organism-based; conditions: Plasma
Summary of the method: (§3)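 ADJ/PC6 plasmacytoma (or its cisplatin-resistant subline) was implanted sc as 1 mm3 fragments. On day 20 mice received a single ip injection of drug as a sonicated suspension in arachis oil, at halving doses. Ten days later tumors were dissected and weighed against controls. […] Therapeutic index is MTD/ED90, alongside LD50.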

CH1 [10] = assay: as §2; type: functional, cell-based, Homo sapiens; summary of the method: as §1; remark: listed apart in the source
Mus musculus [11] = assay: Ability to inhibit Antitumor activity against PXN/109T/C Human Ovarian Cracinoma xenograft in mice at dose 10 mg/kg by ip administration; type: functional, organism-based; design: dose 10 mg/kg
Summary of the method: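 Human ovarian carcinoma xenografts were grown subcutaneously in female Balb C nude mice. Tumors were measured weekly until they doubled their starting volume. Growth delay is the difference in doubling time between treated and control tumors.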

Mus musculus [12] = assay: In Vivo Antitumor activity by ip administration against Murine ADJ/PC6 (sc) Plasmacytoma in mice; type: functional, organism-based; conditions: Plasma; summary of the method: as §3

Substance | IC50 (CH1 [1]) | IC50 (SK-OV-3) | IC50 (41M [2]) | IC50 (A2780 [3]) | IC50 (A2780 [4]) | LD50 (Mus musculus [5]) [mg/kg] | IC50 (41M [6]) | LD50 [7] | IC50 (CH1 [8]) [nM] | ED90 (Mus musculus [9]) | IC50 (CH1 [10]) [nM] | Growth delay (Mus musculus [11]) [days] | ED90 (Mus musculus [12])
CISPLATIN | 710 nM | 4400 nM | 1200 nM | 330 nM | 5200 nM | 11 | 260 nM | 11.3 mg/kg | 110 | – | – | – | –
TRANSPLATIN | – | – | – | – | – | – | – | – | – | inactive | – | – | –
trans-a-ammine-b,d-dichloro-f-(2-methyl1-2-propylamine)-c,e-dihydroxoplatinium (IV) [listing 1 of 2 here] | 3400 nM and 1620 nM | 34000 nM and 4700 nM | 8000 nM and 900 nM | 800 nM and 210 nM | 8500 nM and 4200 nM | – | 4500 nM and 1100 nM | 35.5 mg/kg and 35 mg/kg | 740 | – | 1100 | – | –
trans-a-ammine-b,d-dichloro-f-(2-methyl1-2-propylamine)-c,e-dihydroxoplatinium (IV) [listing 2 of 2 here] | – | – | – | – | – | – | – | – | – | – | – | 13.4 | 4.9 mg/kg and 4.7 mg/kg
